MPTP block: blocks calcium-induced mitochondrial swelling. 360,000 compounds, 1.4% hits. isolated mouse mitochondria, Ca2+ swelling absorbance, 30 min. inhibition, % at 10 µM;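 active = inhibition of 50% or more, scaled per plate between neutral and stimulator controls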;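 note: 0% = DMSO wells given calcium and 100% = 1 mM EGTA wells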
B2AR ag: agonists of human beta-2 adrenergic receptor inducing internalization | P07550 | Am2.2-beta2AR cells, FAP receptor internalization, flow cytometry | response, % (concentration not given with the values) | 340,000 compounds, 0.43% hits;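 active = response above a set limit, near 3 SD of response in nonfluorescent compounds, cut at about 42% in these data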
Target sequence (P07550 whole entry, looked up): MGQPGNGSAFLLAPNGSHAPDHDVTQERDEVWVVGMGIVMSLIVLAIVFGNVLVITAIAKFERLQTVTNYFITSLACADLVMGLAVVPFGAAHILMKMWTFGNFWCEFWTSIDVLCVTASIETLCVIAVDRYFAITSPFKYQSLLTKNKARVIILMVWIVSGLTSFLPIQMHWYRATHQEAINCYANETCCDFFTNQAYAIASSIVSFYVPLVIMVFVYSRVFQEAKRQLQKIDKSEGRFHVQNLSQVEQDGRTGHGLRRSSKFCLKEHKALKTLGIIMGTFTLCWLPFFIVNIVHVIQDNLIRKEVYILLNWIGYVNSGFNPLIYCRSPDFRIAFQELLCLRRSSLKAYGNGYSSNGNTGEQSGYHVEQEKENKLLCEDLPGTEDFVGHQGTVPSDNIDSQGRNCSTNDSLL
rCAG binder: molecules binding r(CAG) RNA repeats; r(CAG) RNA repeat, TO-PRO-1 dye displacement fluorescence; 370,000 compounds, 1.3% hits; AID 651821; inhibition, % at 3 µM;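 active = inhibition above the plate cutoff, the mean of all test compounds on that plate plus 3 SD, cut at about 35% in these data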;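 note: 0% = DMSO alone and 100% = 100 µM mitoxantrone as full dye displacement; higher means more dye released from RNA so lower well fluorescence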
T cell HTS: T cell immune modulators affecting CD8 T cell-vesicle binding. AID 2052. response (vesicle binding), % at 7 µM. 330,000 compounds, 0.068% hits. 2C CD8+ T cell-vesicle binding, flow cytometry; stronger effect = lower value;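 active = response, share of CD8 T cells binding vesicles, and their 90th percentile fluorescence all below set limits, cut at about 80% in these data, passing the limit was not always enough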;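 note: values below 100% mean blocked vesicle binding to the CD8+ T cells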
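Material: 2C TCR transgenic mouse naive CD8+ T cells, MACS-purified. Also added: QL9-charged Drosophila Ld/ICAM-1/B7-1 vesicles. Timing: binding 1.5 h at 37 °C. Measured by: high-throughput flow cytometry with anti-B7-1 and anti-CD8 staining. Read-out: percent CD8+ FL2 mean versus row control. Controls: Unloaded micro-vesicles (low), QL9 vesicles with 0.7% DMSO (high).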
Exocytosis inh: blocks lytic granule exocytosis | TALL-104 LAMP-1 surface exposure, flow cytometry; cells stimulated with thapsigargin and PMA | inhibition, % at 10 µM | 360,000 compounds, 0.66% hits;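 active = inhibition above about 55%, limit read from the data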
V-ATPase pHluor: yeast V-ATPase proton transport regulation by pHLuorin. S. cerevisiae, pHLuorin cytosolic pH fluorescence. response, % at 10 µM. 350,000 compounds, 0.37% hits; in the data active = response mostly above about 7.3%, no sharp cut-off; inactive = mostly below about 5.4%; note: actives read high
* hit, by the source's call; i = inactive; nt = not tested or not shown. Rows were chosen to be rich in hits. Some 3.8% of all compounds tested hit in one or more screens of this group.

SMILES	MPTP block	B2AR ag	rCAG binder	T cell HTS	Exocytosis inh	V-ATPase pHluor
COc1ccc(/C=N/NC(=O)c2cccnc2)cc1COc1ccc([N+](=O)[O-])cc1	6	8	7	i	61*	4
Cn1ncc(Br)c1C(=O)N1CCCCCC1	-1	-5	1	33*	3	1
Cc1ccc(C(=O)OCn2ncc(Cl)c(Cl)c2=O)cc1	0	62*	-1	185	42	2
CCCCCC[C@@H](CC)CN(C(=O)Oc1ccccc1)c1ccccc1	nt	nt	4	nt	nt	nt
CCC(C(=O)Nc1ccccc1N1CCCC1)c1cccc(OC)c1 (stereo not drawn)	nt	nt	1	nt	nt	nt
COC(=O)C1=C(C)N(C)C(=NCC2CC2)NC1c1cccc(C(F)(F)F)c1 (stereo not drawn)	nt	nt	7	nt	nt	nt
Cc1ccc(NC(=O)OCCCN2C(=O)CCC23CCC(C)CC3)cc1C (stereo not drawn)	nt	nt	-1	nt	nt	nt
Cc1ccc(F)cc1C(=O)N(Cc1ccccn1)CC1CCCO1 (stereo not drawn)	nt	nt	1	nt	nt	nt
CCOC(=O)c1ccc(NC(=O)Cn2ncc(Cl)c(Cl)c2=O)cc1	1	74*	12	104	37	-4
CC(=O)Nc1ccc(S(=O)(=O)N2CCCC2)cc1	0	-1	-1	176	-4	-2
CCC1(c2ccc(Cl)cc2)NC(=O)N(Cc2ccc(C(=O)OC)cc2)C1=O (stereo not drawn)	-2	-7	-6	372	-1	13*
Cc1ccc(C(C)(C)C)cc1S(=O)(=O)Nc1nc2ccccc2nc1Cl	14	15	63*	335	23	4
O=C(O)c1ccc(-c2nc3ccccc3s2)o1	0	0	2	94	-9	-1
CCN(CC)S(=O)(=O)c1cc(NC(=O)Cn2ncc(Cl)c(Cl)c2=O)ccc1C	6	46*	20	112	5	1
CC(C)(C)OC(=O)NCc1cc2c(cc1/C=C/S(=O)(=O)NCc1ccc(F)cc1)OCO2	nt	nt	2	nt	nt	nt
O=C(C#Cc1ccccc1)c1cccc([N+](=O)[O-])c1	-3	67*	5	165	54	18
Cc1ccc(NC(=O)COC(=O)C2(C)CC2(Cl)Cl)cc1S(=O)(=O)N1CCOCC1 (stereo not drawn)	0	6	3	nt	-10	23*
COC(=O)c1ccc2c(C(C)c3ccccc3O)c[nH]c2c1 (stereo not drawn)	nt	nt	9	nt	nt	nt
O=C(/C=C/c1ccccc1F)c1cccc([N+](=O)[O-])c1	3	7	9	126	85*	1
COc1ccc(/C=N\NC(=O)c2ccccc2[N+](=O)[O-])cc1COc1c(F)c(F)c(F)c(F)c1F	2	53*	4	0	0	-1
COc1ccc2ccccc2c1C1CC(=O)N2CN(C3CCCCC3)CSC2=C1C#N (stereo not drawn)	-2	14	39*	847	10	-1
C=CCN1[C@H](CC(C)C)COc2cc(N3CCCC3)ccc2S1(=O)=O	nt	nt	3	nt	nt	nt
Cc1cc(S(=O)(=O)c2ccc([N+](=O)[O-])cn2)ccc1Br	12	5	2	321	17	8.7*
C=CCN1[C@H](C#N)[C@@H](c2ccc(C#Cc3cccc(OC)c3)cc2)[C@H]1CO	nt	nt	10	nt	nt	nt
COc1ccc(NC(=O)/C(Cl)=C(/Cl)S(=O)(=O)Cc2ccc(C)cc2)cn1	0	62*	nt	nt	97*	2
SMILES	MPTP block	B2AR ag	rCAG binder	T cell HTS	Exocytosis inh	V-ATPase pHluor
Nc1c(Br)c(=O)[nH]c(=O)n1-c1ccccc1	-2	-7	0	968	4	3
CCOc1cc(C2CC(=O)N3CN(C4CCCCC4)CSC3=C2C#N)ccc1O (stereo not drawn)	0	-3	20	574	-2	6
O=C(N/N=C/c1ccc(OC(=O)c2ccc([N+](=O)[O-])cc2)cc1)c1cccnc1	0	3	0	0	1	1
CCC(C)NC(=O)c1c(N)n(/N=C/c2ccccn2)c2nc3ccccc3nc12 (stereo not drawn)	1	17	6	267	56*	-4
CCOC(=O)[C@@]12CCCC=C1N(CCc1ccc(Cl)cc1)C(=O)[C@H]2CC(=O)NCc1ccccc1	nt	nt	8	nt	nt	nt
COCCN1Cc2cc(C(=O)OC)c3c(c2C1=O)c1cc(F)ccc1n3S(=O)(=O)c1ccc(C)cc1	nt	nt	8	nt	nt	nt
Cc1cc(NS(=O)(=O)c2ccc(NC(=O)C(C)Oc3ccc(Cl)cc3)cc2)no1 (stereo not drawn)	-1	2	31	164	0	-2
C=CCN=C1NC(c2ccc(C(F)(F)F)cc2)C(C(=O)OC)=C(C)N1C (stereo not drawn)	nt	nt	5	nt	nt	nt
CC1(C(=O)NS(=O)(=O)c2ccc3c(c2)CCO3)CCN1C(=O)CCc1ccc(Cl)cc1Cl (stereo not drawn)	1	nt	30	nt	-6	nt
Cc1ccc2nc(Cl)c3nnnn3c2c1	3	87*	nt	253	27	10.0*
COc1cc(/C=C/C(=O)c2cccc([N+](=O)[O-])c2)cc(OC)c1OC	0	52*	3	177	-2	11
Fc1ccc(-c2cc(-c3nnc4sc(-c5cccs5)nn34)[nH]n2)cc1	nt	nt	14	nt	nt	nt
CCc1ccc(N2CN(Cc3cccnc3)CNC2=S)cc1	1	1	-2	528	-5	2
O=C(C(=Cc1ccccc1)CN1CCCCC1)c1ccccc1	-2	49*	-1	nt	4	-1
O=C(NCc1nc2ccccc2[nH]1)C1=C[C@@H](c2ccccc2)C[C@@H](OCc2ccc(CO)cc2)O1	2	-10	1	165	71*	2
COc1ccc(NC(=O)/C(Cl)=C(/Cl)S(=O)Cc2ccccc2Cl)cn1 (stereo not drawn)	nt	58*	nt	nt	nt	3
Cc1cccc(N2CN(Cc3cccnc3)CNC2=S)c1	-2	10	-1	699	-2	16*
CCC1(c2ccc(Cl)cc2)NC(=O)N(CC(=O)NCc2ccc(F)cc2)C1=O (stereo not drawn)	1	-6	-2	912	2	4
COc1ccccc1N1CCN(S(=O)(=O)c2ccc3c(c2)n(C)c(=O)c(=O)n3C)CC1	nt	nt	5	nt	nt	nt
CCC(=O)Nc1ccc(C(=O)Cn2ncc(Cl)c(Cl)c2=O)cc1	3	9	20	47	-5	11*
CN(C)c1ccc(C(=O)Nc2ccc(S(=O)(=O)Nc3nccs3)cc2)cc1	0	3	35*	197	-2	2
CC(NC(=O)Cn1ncc(Cl)c(Cl)c1=O)C12CC3CC(CC(C3)C1)C2 (stereo not drawn)	3	112*	nt	332	0	0
CCCC[C@H](C(=O)N(C)c1cccc(OC)c1)[C@@H](O)c1ccc(Cl)cc1	nt	nt	0	nt	nt	nt
COC(=O)[C@]12C[C@H](CC(=O)NCc3cccc(C(F)(F)F)c3)C(=O)N(Cc3ccco3)C1=C[C@H](C1CCCC1)O[C@@H]2C	nt	nt	-1	nt	nt	nt
CC1CCN(CCCNS(=O)(=O)c2cc3c(cc2Br)CCN3C(=O)C2CC2)CC1	nt	nt	7	nt	nt	nt

Compound activity (PubChem)
